Results from ChEMBL document CHEMBL4261642, “Design, synthesis, and ex vivo evaluation of a selective inhibitor for retinaldehyde dehydrogenase enzymes” (Bioorg Med Chem, 2018).
Values belong to the molecule of their own block, whether it stands above or below them. Calls of active or inactive are those of the source. The calls are words filed in the database; no cut-off is given here.

How the values were obtained:
Retinal dehydrogenase 2 = biological target: T1, Retinal dehydrogenase 2 (Gallus gallus, UniProt O93344); assay: Inhibition of RALDH2 in living intact choroid isolated from 4 day recovering chick eyes assessed as inhibition of ATRA synthesis after 24 hrs in presence of […]
T1 sequence (O93344 whole entry): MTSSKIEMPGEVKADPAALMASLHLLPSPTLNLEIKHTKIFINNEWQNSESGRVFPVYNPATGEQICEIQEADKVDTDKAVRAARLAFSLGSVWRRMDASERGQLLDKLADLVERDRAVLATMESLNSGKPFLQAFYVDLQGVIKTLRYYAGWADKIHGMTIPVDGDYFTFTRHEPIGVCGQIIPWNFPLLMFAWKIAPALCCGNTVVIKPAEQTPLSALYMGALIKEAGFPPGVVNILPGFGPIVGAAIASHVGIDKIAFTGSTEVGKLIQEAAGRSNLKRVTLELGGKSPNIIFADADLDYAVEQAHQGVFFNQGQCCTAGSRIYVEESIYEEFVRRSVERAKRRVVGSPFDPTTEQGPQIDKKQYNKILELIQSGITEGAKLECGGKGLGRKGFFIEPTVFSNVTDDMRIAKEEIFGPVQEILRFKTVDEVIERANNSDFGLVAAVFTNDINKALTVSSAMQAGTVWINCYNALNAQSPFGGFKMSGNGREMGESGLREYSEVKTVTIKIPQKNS

[1] = biological target: T2, Retinal dehydrogenase 2 (Gallus gallus) (UniProt O93344); assay: Inhibition of RALDH2 in living intact choroid isolated from 4 day recovering chick eyes assessed as inhibition of ATRA synthesis at 10 uM after 24 hrs in presence of […]
T2 sequence (whole entry): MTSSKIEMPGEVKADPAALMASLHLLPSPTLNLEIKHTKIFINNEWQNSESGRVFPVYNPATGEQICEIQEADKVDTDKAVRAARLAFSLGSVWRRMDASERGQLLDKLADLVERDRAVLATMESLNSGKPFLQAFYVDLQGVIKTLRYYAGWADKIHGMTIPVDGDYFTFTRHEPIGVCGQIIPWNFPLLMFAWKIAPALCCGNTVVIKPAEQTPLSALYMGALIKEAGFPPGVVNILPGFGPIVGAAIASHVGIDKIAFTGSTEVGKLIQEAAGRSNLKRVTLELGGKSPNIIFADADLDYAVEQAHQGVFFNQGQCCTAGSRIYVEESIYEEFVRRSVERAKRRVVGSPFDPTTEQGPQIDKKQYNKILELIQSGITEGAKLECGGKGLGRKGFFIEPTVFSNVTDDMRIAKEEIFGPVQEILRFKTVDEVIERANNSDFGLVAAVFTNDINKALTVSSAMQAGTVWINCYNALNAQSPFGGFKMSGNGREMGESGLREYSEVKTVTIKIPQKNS

[2] = biological target: T2, Retinal dehydrogenase 2 (Gallus gallus); assay: Inhibition of RALDH2 in living intact choroid isolated from 4 day recovering chick eyes assessed as inhibition of ATRA synthesis at 1 uM after 24 hrs in presence of […]
[3] = biological target: T2, Retinal dehydrogenase 2 (Gallus gallus); assay: Inhibition of RALDH2 in living intact choroid isolated from 4 day recovering chick eyes assessed as inhibition of ATRA synthesis at 0.1 uM after 24 hrs in presence of […]
[4] = biological target: T3, Aldehyde dehydrogenase, mitochondrial (Homo sapiens, UniProt P05091); assay: Inhibition of N-terminal His6-tagged recombinant human mitochondrial ALDH2 using propionaldehyde as substrate preincubated for 20 mins to 1 hr followed by substrate addition and measured for 5 mins in presence of NADH by spectrophotometric assay; settings: read-out: IC50
T3 sequence (P05091 whole entry): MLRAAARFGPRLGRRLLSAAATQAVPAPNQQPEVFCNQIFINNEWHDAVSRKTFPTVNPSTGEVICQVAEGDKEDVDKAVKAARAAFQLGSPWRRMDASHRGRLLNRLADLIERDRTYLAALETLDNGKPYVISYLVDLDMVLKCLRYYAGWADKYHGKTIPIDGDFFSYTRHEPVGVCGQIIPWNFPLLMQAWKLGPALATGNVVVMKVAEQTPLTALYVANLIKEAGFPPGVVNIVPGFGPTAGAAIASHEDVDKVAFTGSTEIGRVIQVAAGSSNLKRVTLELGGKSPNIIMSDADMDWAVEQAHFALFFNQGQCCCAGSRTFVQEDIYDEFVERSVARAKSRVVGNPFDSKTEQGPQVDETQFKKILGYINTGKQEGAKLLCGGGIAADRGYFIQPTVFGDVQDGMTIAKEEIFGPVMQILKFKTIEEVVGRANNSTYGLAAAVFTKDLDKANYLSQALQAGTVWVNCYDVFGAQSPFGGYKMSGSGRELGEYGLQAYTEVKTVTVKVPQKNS

[5] = biological target: T2, Retinal dehydrogenase 2 (Gallus gallus); assay: Inhibition of RALDH2 in living intact choroid isolated from normal chick eyes assessed as inhibition of ATRA synthesis after 24 hrs in presence of retinaldehyde and NAD+
[6] = compound: CC1=C(/C=C/C(C)=C/C=C/C(C)=C/C(=O)C(Cl)Cl)C(C)(C)CCC1; assay: (§1) Inhibition of N-terminal His6-tagged recombinant chick RALDH1 expressed in Escherichia coli BL21(DE3) cells at 100 nM using RAL as substrate assessed as Km preincubated for 20 mins followed by substrate addition and measured after 30 mins in presence of NADH by fluorescence assay (reference value: 67.09 +/- 25.06 microM); settings: Gallus gallus
[7] = compound: CC1=C(/C=C/C(C)=C/C=C/C(C)=C/C(=O)C(Cl)Cl)C(C)(C)CCC1; assay: as §1, with “500” for “100”; settings: Gallus gallus
[8] = compound: CC1=C(/C=C/C(C)=C/C=C/C(C)=C/C(=O)C(Cl)Cl)C(C)(C)CCC1; assay: as §1, with “500” for “100”, “Vmax” for “Km”, “54.77” for “67.09”, “7.58 pmol/microM/min)” for “25.06 microM)”; settings: Gallus gallus
[9] = compound: CC1=C(/C=C/C(C)=C/C=C/C(C)=C/C(=O)C(Cl)Cl)C(C)(C)CCC1; assay: as §1, with “1000” for “100”, “Vmax” for “Km”, “54.77” for “67.09”, “7.58 pmol/microM/min)” for “25.06 microM)”; settings: Gallus gallus
[10] = compound: CC1=C(/C=C/C(C)=C/C=C/C(C)=C/C(=O)C(Cl)Cl)C(C)(C)CCC1; assay: as §1, with “Vmax” for “Km”, “54.77” for “67.09”, “7.58 pmol/microM/min)” for “25.06 microM)”; settings: Gallus gallus
[11] = compound: CC1=C(/C=C/C(C)=C/C=C/C(C)=C/C(=O)C(Cl)Cl)C(C)(C)CCC1; assay: as §1, with “1000” for “100”; settings: Gallus gallus
[12] = compound: CC1=C(/C=C/C(C)=C/C=C/C(C)=C/C(=O)C(Cl)Cl)C(C)(C)CCC1; assay: as §1, with “RALDH2” for “RALDH1”, “200” for “100”, “Vmax” for “Km”, “1665” for “67.09”, “239.28 pmol/microM/min)” for “25.06 microM)”; settings: Gallus gallus
[13] = compound: CC1=C(/C=C/C(C)=C/C=C/C(C)=C/C(=O)C(Cl)Cl)C(C)(C)CCC1; assay: as §1, with “RALDH2” for “RALDH1”, “50” for “100”, “82.12” for “67.09”, “28.41” for “25.06”; settings: Gallus gallus
[14] = compound: CC1=C(/C=C/C(C)=C/C=C/C(C)=C/C(=O)C(Cl)Cl)C(C)(C)CCC1; assay: as §1, with “RALDH2” for “RALDH1”, “250” for “100”, “Vmax” for “Km”, “1665” for “67.09”, “239.28 pmol/microM/min)” for “25.06 microM)”; settings: Gallus gallus
[15] = compound: CC1=C(/C=C/C(C)=C/C=C/C(C)=C/C(=O)C(Cl)Cl)C(C)(C)CCC1; assay: as §1, with “RALDH2” for “RALDH1”, “150” for “100”, “Vmax” for “Km”, “1665” for “67.09”, “239.28 pmol/microM/min)” for “25.06 microM)”; settings: Gallus gallus
[16] = compound: CC1=C(/C=C/C(C)=C/C=C/C(C)=C/C(=O)C(Cl)Cl)C(C)(C)CCC1; assay: as §1, with “RALDH2” for “RALDH1”, “200” for “100”, “82.12” for “67.09”, “28.41” for “25.06”; settings: Gallus gallus
[17] = compound: CC1=C(/C=C/C(C)=C/C=C/C(C)=C/C(=O)C(Cl)Cl)C(C)(C)CCC1; assay: as §1, with “RALDH2” for “RALDH1”, “50” for “100”, “Vmax” for “Km”, “1665” for “67.09”, “239.28 pmol/microM/min)” for “25.06 microM)”; settings: Gallus gallus
[18] = compound: CC1=C(/C=C/C(C)=C/C=C/C(C)=C/C(=O)C(Cl)Cl)C(C)(C)CCC1; assay: as §1, with “RALDH2” for “RALDH1”, “150” for “100”, “82.12” for “67.09”, “28.41” for “25.06”; settings: Gallus gallus
[19] = compound: CC1=C(/C=C/C(C)=C/C=C/C(C)=C/C(=O)C(Cl)Cl)C(C)(C)CCC1; assay: Inhibition of N-terminal His6-tagged recombinant chick RALDH2 expressed in Escherichia coli BL21(DE3) cells at 150 nM using RAL as substrate assessed as Vmax at enzyme concentrations of 183 to 365 nM measured after 30 mins in presence of NADH by fluorescence assay; settings: Gallus gallus
How it was run: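 Chick RALDH2 at 46–365 nM pre-incubated 20 min with a fixed 150 nM inhibitor. NADH synthesis then started with 250 μM retinaldehyde and 4 mM NAD+, 30 min at 37°C, read fluorimetrically. Vmax plotted against enzyme concentration.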

[20] = compound: CC1=C(/C=C/C(C)=C/C=C/C(C)=C/C(=O)C(Cl)Cl)C(C)(C)CCC1; assay: as §1, with “RALDH2” for “RALDH1”, “82.12” for “67.09”, “28.41” for “25.06”; settings: Gallus gallus
[21] = compound: CC1=C(/C=C/C(C)=C/C=C/C(C)=C/C(=O)C(Cl)Cl)C(C)(C)CCC1; assay: as §1, with “RALDH2” for “RALDH1”, “250” for “100”, “82.12” for “67.09”, “28.41” for “25.06”; settings: Gallus gallus
[22] = compound: CC1=C(/C=C/C(C)=C/C=C/C(C)=C/C(=O)C(Cl)Cl)C(C)(C)CCC1; assay: as §1, with “RALDH2” for “RALDH1”, “Vmax” for “Km”, “1665” for “67.09”, “239.28 pmol/microM/min)” for “25.06 microM)”; settings: Gallus gallus

EC50 (Retinal dehydrogenase 2): 0.0445 µM
inhibition [1]: 76%
inhibition [2]: 51%
inhibition [3]: 40%
IC50 [4]: 0.229 µM
inhibition [5]: inactive
Molecule: O=C(NCCCCCCCCNC(=O)C(Cl)Cl)C(Cl)Cl

B1: Aldehyde dehydrogenase 1A1 (Gallus gallus), P27463 (protein)
chain: MKKQGSPSNPAPVLPALPEPLKDLKIKYTKIFINNEWHDSVSGKKFEVFNPANEEKICEVAEGDKADIDKAVKAARKAFELGSPWRTMDASERGRLLNKLADLVERDRLTLATMEAIDGGKLFSTAYLMDLGACIKTIRYCAGWADKIHGRTVPMDGNFFTFTRHEPVGVCGQIIPWNFPLVMFIWKIAPALCCGNTVVVKPAEQTPLSALYMGSLIKEAGFPPGVVNIVPGFGPTAGAAISHHMDIDKVSFTGSTEVGKLIKEAAGKTNLKRVTLELGGKSPNIIFADADLDEAAEFAHIGLFYHQGQCCIAGSRIFVEEPIYDEFVRRSIERAKKYTLGDPLLPGVQQGPQIDKEQFQKILDLIESGKKEGAKLECGGGPWGNKGYFIQPTVFSNVTDDMRIAKEEIFGPVQQIMKFKTIDEVIKRANNTTYGLAAAVFTKDIDKALTFASALQAGTVWVNCYSAFSAQCPFGGFKMSGNGRELGEYGLQEYTEVKTVTIKIPQKNS
Km [6]: 62.2 µM
Km [7]: 32.9 µM
Vmax [8]: 33.8 pmol/µM/min
Vmax [9]: 25.7 pmol/µM/min
Vmax [10]: 50.1 pmol/µM/min
Km [11]: 22.8 µM

B2: Retinal dehydrogenase 2 (Gallus gallus), O93344 (protein)
chain: MTSSKIEMPGEVKADPAALMASLHLLPSPTLNLEIKHTKIFINNEWQNSESGRVFPVYNPATGEQICEIQEADKVDTDKAVRAARLAFSLGSVWRRMDASERGQLLDKLADLVERDRAVLATMESLNSGKPFLQAFYVDLQGVIKTLRYYAGWADKIHGMTIPVDGDYFTFTRHEPIGVCGQIIPWNFPLLMFAWKIAPALCCGNTVVIKPAEQTPLSALYMGALIKEAGFPPGVVNILPGFGPIVGAAIASHVGIDKIAFTGSTEVGKLIQEAAGRSNLKRVTLELGGKSPNIIFADADLDYAVEQAHQGVFFNQGQCCTAGSRIYVEESIYEEFVRRSVERAKRRVVGSPFDPTTEQGPQIDKKQYNKILELIQSGITEGAKLECGGKGLGRKGFFIEPTVFSNVTDDMRIAKEEIFGPVQEILRFKTVDEVIERANNSDFGLVAAVFTNDINKALTVSSAMQAGTVWINCYNALNAQSPFGGFKMSGNGREMGESGLREYSEVKTVTIKIPQKNS
Vmax [12]: 666 pmol/µM/min
Km [13]: 80.7 µM
Vmax [14]: 503 pmol/µM/min
Vmax [15]: 867 pmol/µM/min
Km [16]: 18.3 µM
Vmax [17]: 1560 pmol/µM/min
Km [18]: 22.7 µM
Vmax [19]: 0.5 to 3.01 µM/min
Km [20]: 47.2 µM
Km [21]: 14.9 µM
Vmax [22]: 1150 pmol/µM/min
